ChEMBL document CHEMBL3994633, “Exploration of phenylpropanoic acids as agonists of the free fatty acid receptor 4 (FFA4): Identification of an orally efficacious FFA4 agonist” (Bioorg Med Chem Lett, 2017)
Substitutions are numbered along the chain they refer to.

Assays:
[1] = molecular target: T1, Free fatty acid receptor 4 (Homo sapiens) (UniProt Q5NUL3); assay: Agonist activity at human FFA4 receptor expressed in human U2OS cells co-expressing Galpha16 assessed as calcium mobilization by Fluo-4 dye based FLIPR assay relative to GSK137647A; format: functional, cell-based
T1 sequence (whole entry): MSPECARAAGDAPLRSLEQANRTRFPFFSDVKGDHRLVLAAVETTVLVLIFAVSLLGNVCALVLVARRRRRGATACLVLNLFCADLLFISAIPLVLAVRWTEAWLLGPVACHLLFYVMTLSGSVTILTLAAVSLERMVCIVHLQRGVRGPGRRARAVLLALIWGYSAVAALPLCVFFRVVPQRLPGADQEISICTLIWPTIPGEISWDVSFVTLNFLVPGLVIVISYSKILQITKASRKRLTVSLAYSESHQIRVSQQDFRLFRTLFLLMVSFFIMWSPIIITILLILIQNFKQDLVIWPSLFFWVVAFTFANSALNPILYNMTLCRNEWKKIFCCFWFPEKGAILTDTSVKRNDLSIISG
Outline: (§1)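 U2OS cells transiently expressing human FFA1 or FFA4. Agonism measured from a ten-point dose-response curve with FLIPR readout, giving EC50 (nM) and efficacy (% max response). Values are means of three experiments.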

[2] = Clearance in C57BL/6J mouse at 4.2 mg/kg, iv; format: ADME, organism-based; conditions: in vivo
Outline: (§2)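 C57BL/6J mice (n = 2) dosed intravenously at 3 or 4.2 mg/kg. Clearance (mL/min/kg) and AUC (hr*ng/mL) derived from plasma concentrations.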

[3] = molecular target: Free fatty acid receptor 1 (Mus musculus) (UniProt Q76JU9); assay: Agonist activity at mouse FFA1 receptor relative to control
Sequence of Free fatty acid receptor 1 (Mus musculus) (Q76JU9 whole entry): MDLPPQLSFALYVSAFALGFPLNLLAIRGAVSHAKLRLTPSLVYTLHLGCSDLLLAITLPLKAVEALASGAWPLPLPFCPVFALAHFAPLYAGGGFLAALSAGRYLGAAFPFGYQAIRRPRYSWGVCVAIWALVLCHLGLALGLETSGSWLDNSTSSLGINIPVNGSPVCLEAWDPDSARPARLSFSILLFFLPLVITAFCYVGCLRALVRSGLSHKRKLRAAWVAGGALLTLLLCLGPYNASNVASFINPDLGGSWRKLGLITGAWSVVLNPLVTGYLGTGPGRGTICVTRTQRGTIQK

Mus musculus [4] = species: Mus musculus; assay: Selectivity ratio of EC50 for mouse FFA1 receptor to EC50 for mouse FFA4 receptor
[5] = molecular target: T2, Free fatty acid receptor 4 (Mus musculus) (UniProt Q7TMA4); assay: Agonist activity at mouse FFA4 receptor relative to control
T2 sequence (whole entry): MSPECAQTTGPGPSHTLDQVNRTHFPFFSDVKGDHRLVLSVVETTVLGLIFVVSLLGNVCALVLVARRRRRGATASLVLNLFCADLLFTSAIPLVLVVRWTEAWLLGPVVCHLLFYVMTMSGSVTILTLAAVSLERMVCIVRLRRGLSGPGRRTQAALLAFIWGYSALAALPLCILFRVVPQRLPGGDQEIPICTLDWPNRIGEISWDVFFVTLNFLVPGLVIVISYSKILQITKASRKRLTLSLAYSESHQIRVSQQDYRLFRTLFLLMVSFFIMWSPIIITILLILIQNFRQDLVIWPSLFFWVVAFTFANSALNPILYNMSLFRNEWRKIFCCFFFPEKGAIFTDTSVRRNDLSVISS

[6] = molecular target: T3, Free fatty acid receptor 4 (Homo sapiens, UniProt Q5NUL3); assay: Agonist activity at human FFA4 receptor expressed in human U2OS cells co-expressing Galpha16 assessed as calcium mobilization by Fluo-4 dye based FLIPR assay; format: functional, cell-based; outline: as §1
T3 sequence (Q5NUL3 whole entry): T1 sequence (whole entry)

[7] = molecular target: Free fatty acid receptor 1 (Rattus norvegicus, UniProt Q8K3T4); assay: Agonist activity at rat FFA1 receptor
Sequence of Free fatty acid receptor 1 (Rattus norvegicus, UniProt Q8K3T4) (Q8K3T4 whole entry): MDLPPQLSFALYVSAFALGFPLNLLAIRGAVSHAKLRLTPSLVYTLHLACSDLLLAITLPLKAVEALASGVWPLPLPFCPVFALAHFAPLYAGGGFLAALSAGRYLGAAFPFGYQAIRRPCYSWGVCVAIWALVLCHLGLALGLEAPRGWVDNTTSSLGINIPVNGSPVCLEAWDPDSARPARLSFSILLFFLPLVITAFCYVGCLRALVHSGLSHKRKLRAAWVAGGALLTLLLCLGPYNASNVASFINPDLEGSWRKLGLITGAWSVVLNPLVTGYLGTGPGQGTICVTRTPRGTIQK

[8] = molecular target: Free fatty acid receptor 1 (Mus musculus, UniProt Q76JU9); assay: Agonist activity at mouse FFA1 receptor
Sequence of Free fatty acid receptor 1 (Mus musculus, UniProt Q76JU9) (Q76JU9 whole entry): as the sequence (Q76JU9 whole entry) above

[9] = molecular target: T4, Free fatty acid receptor 4 (Rattus norvegicus) (UniProt Q2AC31); assay: Agonist activity at rat FFA4 receptor relative to control
T4 sequence (whole entry): T2 sequence (whole entry) with H15R, L17P, V42L, A66V, A75V, N328S, D348E, V351I, S361T

Rattus norvegicus [10] = assay: Antidiabetic activity in ZDF rat assessed as plasma glucose level at 100 mg/kg bid for 14 days (reference value: 192 mg/dl); format: functional
[11] = molecular target: T5, Free fatty acid receptor 4 (Rattus norvegicus, UniProt Q2AC31); assay: Agonist activity at rat FFA4 receptor
T5 sequence (Q2AC31 whole entry): T2 sequence (whole entry) with H15R, L17P, V42L, A66V, A75V, N328S, D348E, V351I, S361T

[12] = AUC in C57BL/6J mouse at 4.2 mg/kg, iv; format: ADME, organism-based; conditions: in vivo; outline: as §2
Mus musculus [13] = assay: Antidiabetic activity in db/db mouse assessed as reduction in HbA1c level at 100 mg/kg, po bid after 2 weeks relative to control; format: functional; parameters: scale not given: the % may be the effect or the level left
Outline: (§3)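 Fed db/db mice given vehicle or 100 mg/kg orally twice daily for 2 weeks. Blood glucose measured before treatment and after 1 and 2 weeks; HbA1c measured before and after 2 weeks.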

Rattus norvegicus [14] = assay: Antidiabetic activity in ZDF rat assessed as plasma glucose level at 10 mg/kg bid for 14 days (reference value: 192 mg/dl); format: functional
[15] = molecular target: T6, Free fatty acid receptor 4 (Mus musculus, UniProt Q7TMA4); assay: Agonist activity at mouse FFA4 receptor
T6 sequence (Q7TMA4 whole entry): T2 sequence (whole entry)

[16] = molecular target: T7, Free fatty acid receptor 2 (Homo sapiens, UniProt O15552); assay: Agonist activity at human FFA2 receptor by FLIPR assay
T7 sequence (O15552 whole entry): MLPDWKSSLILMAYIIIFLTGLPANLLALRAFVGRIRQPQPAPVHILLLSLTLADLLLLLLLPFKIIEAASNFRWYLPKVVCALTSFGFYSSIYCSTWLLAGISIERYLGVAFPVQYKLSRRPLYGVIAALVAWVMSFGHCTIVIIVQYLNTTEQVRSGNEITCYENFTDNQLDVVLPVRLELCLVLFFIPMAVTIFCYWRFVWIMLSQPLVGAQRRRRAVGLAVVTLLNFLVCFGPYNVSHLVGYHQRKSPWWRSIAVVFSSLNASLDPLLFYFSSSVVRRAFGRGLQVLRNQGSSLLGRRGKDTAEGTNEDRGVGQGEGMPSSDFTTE
Outline: (§4)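 Human FFA2 or FFA3 agonism tested in FLIPR-based full-curve functional assays. EC50 (nM) and max response (%) reported.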

[17] = molecular target: T8, Free fatty acid receptor 2 (Homo sapiens) (UniProt O15552); assay: Agonist activity at human FFA2 receptor by FLIPR assay relative to control; outline: as §4
T8 sequence (whole entry): T7 sequence (O15552 whole entry)

[18] = Half life in C57BL/6J mouse at 10 mg/kg, po; format: ADME, organism-based; conditions: in vivo
Rattus norvegicus [19] = species: Rattus norvegicus; assay: Selectivity ratio of EC50 for rat FFA1 receptor to EC50 for rat FFA4 receptor
[20] = Cmax in C57BL/6J mouse at 10 mg/kg, po; format: ADME, organism-based; parameters: dose 10 mg/kg, route oral; conditions: in vivo
Outline: (§5)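 C57BL/6J mice (n = 2), single oral dose of 10 mg/kg given as a suspension in 0.5% HMPC: 0.1% Tween. Plasma Cmax and AUC (hr*ng/mL) measured; %F calculated against the IV leg.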

[21] = Oral bioavailability in C57BL/6J mouse at 10 mg/kg; format: ADME, organism-based; conditions: in vivo; outline: as §5
[22] = AUC in C57BL/6J mouse at 10 mg/kg, po; format: ADME, organism-based; conditions: in vivo; outline: as §5
[23] = Protein binding in human plasma; format: ADME, cell-free; conditions: read-out: PPB
Homo sapiens = species: Homo sapiens; assay: Selectivity ratio of EC50 for human FFA1 receptor expressed in human U2OS cells co-expressing Galpha16 to EC50 for human FFA4 receptor expressed in human U2OS cells co-expressing Galpha16; format: cell-based
Mus musculus [24] = assay: Antidiabetic activity in db/db mouse assessed as plasma glucose level at 100 mg/kg, po bid after 2 weeks (reference value: 276 mg/dl); format: functional; outline: as §3
[25] = molecular target: T9, Free fatty acid receptor 3 (Homo sapiens, UniProt O14843); assay: Agonist activity at human FFA3 receptor by FLIPR assay; outline: as §4
T9 sequence (O14843 whole entry): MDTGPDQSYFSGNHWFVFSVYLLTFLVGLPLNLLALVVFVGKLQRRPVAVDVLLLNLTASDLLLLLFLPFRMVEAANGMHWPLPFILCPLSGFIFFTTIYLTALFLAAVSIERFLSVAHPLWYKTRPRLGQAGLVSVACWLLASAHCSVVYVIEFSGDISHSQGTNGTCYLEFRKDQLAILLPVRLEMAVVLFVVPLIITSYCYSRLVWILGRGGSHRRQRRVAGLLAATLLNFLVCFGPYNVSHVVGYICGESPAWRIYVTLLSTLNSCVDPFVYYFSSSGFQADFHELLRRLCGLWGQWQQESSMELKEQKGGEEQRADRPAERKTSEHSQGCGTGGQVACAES

[26] = molecular target: T10, Free fatty acid receptor 1 (Homo sapiens, UniProt O14842); assay: Agonist activity at human FFA1 receptor expressed in human U2OS cells co-expressing Galpha16 assessed as calcium mobilization by Fluo-4 dye based FLIPR assay relative to GSK137647A; format: functional, cell-based; outline: as §1
T10 sequence (O14842 whole entry): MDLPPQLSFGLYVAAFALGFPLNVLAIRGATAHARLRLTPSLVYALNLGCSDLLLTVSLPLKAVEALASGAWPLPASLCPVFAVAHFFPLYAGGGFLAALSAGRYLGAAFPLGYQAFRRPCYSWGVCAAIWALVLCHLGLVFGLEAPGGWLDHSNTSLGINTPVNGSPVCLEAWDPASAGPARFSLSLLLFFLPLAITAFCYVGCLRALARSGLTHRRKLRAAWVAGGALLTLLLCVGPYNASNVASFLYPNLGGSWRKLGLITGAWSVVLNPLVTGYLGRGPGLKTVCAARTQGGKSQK

[27] = molecular target: T10, Free fatty acid receptor 1; assay: Agonist activity at human FFA1 receptor expressed in human U2OS cells co-expressing Galpha16 assessed as calcium mobilization by Fluo-4 dye based FLIPR assay; format: functional, cell-based; conditions: read-out: EC50; outline: as §1

%max [1]: 124%
clearance [2]: 20 mL/min/kg
%max [3]: 83%
Ratio EC50 (Mus musculus [4]): > 85
%max [5]: 108%
EC50 [6]: 0.299 µM
EC50 [7]: > 30 µM
EC50 [8]: 6.21 µM
%max [9]: 110%
EC50 [11]: 0.23 µM
AUC [12]: 3620 ng·h/mL
EC50 [15]: 0.07 µM
EC50 [16]: 25.3 µM
%max [17]: 59%
half-life [18]: 1.7 h
Ratio EC50 (Rattus norvegicus [19]): > 85
Cmax [20]: 6780 ng/mL
bioavailability [21]: 110%
AUC [22]: 9440 ng·h/mL
fraction unbound [23]: 0.001
EC50 [25]: > 50 µM
%max [26]: 105%
EC50 [27]: 11.8 µM
SMILES: COc1ccc(C(F)(F)F)cc1COc1ccc(CCC(=O)O)cc1C
Activity (Rattus norvegicus [10]): 139 mg/dL
Activity (Mus musculus [13]): 1.6%
Activity (Rattus norvegicus [14]): 151 mg/dL
Ratio EC50 (Homo sapiens): 40
Activity (Mus musculus [24]): 106 mg/dL
